Assay results: ChEMBL document CHEMBL1629545, “A morpholino oligomer targeting highly conserved internal ribosome entry site sequence is able to inhibit multiple species of picornavirus” (Antimicrob Agents Chemother, 2008)

Tests used:
[1] = system: HeLa; assay: Cytotoxicity against human HeLa cells at 1 to 10 uM after 24 hrs by MTS assay; format: cell-based
Procedure, shortened: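 HeLa cells at ~80% confluence, uninfected, exposed to 1–100 μM PPMO or water (mock) in serum-free DMEM-F-12 (1:1) for 24 h. MTS reagent was added for 4 h and absorbance read at 492 nm. Viability was expressed as percent of water-treated cells (set to 100%), averaged over 12 wells.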

[2] = system: rhinovirus B14; assay: Antiviral activity against Human rhinovirus type 14 infected in Human HeLa cell assessed as log reduction in viral titer at 5 uM measured after 48 hrs post infection by plaque assay; format: functional, organism-based
Procedure, shortened: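 HRV14 from an infectious clone was used to infect nearly confluent HeLa cells for 1 h at MOI 0.03. Cells were then kept in 10% calf serum medium with PPMO or water at 34°C. Supernatant titre at 48 h p.i. was measured by plaque assay at 34°C with 72 h plaque development. Two experiments were averaged.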

[3] = system: Poliovirus 1; assay: Antiviral activity against Human poliovirus type 1 infected in Human HeLa cells assessed as log reduction in viral titer at 5 uM measured after 24 hrs post infection by plaque assay; format: functional, organism-based
Procedure, shortened: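 Nearly confluent HeLa cells were infected 1 h with a clinical PV1 isolate (passaged once in Vero and once in HeLa) at MOI 0.05. Inoculum was replaced by medium with 10% calf serum containing PPMO (2.5 or 5 μM) or water, at 37°C. Supernatant titre at 24 h p.i. was measured by plaque assay with 36 h plaque development.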

[4] = system: Vero; assay: Cytotoxicity against African green monkey Vero cells at 10 uM after 24 hrs by MTS assay; format: cell-based; settings: chlorocebus sabaeus
[5] = system: SK-N-MC; assay: Cytotoxicity against human SK-N-MC cell at 10 uM after 24 hrs by MTS assay; format: cell-based

In the case of `Cc1cn([C@H]2CN(P(=O)(OC[C@@H]3CN(P(=O)(OC[C@@H]4CNC[C@H](n5cnc6c(=O)[nH]c(N)nc65)O4)N(C)C)C[C@H](n4cnc5c(N)ncnc54)O3)N(C)C)C[C@@H](COP(=O)(N(C)C)N3C[C@@H](COP(=O)(N(C)C)N4C[C@@H](COP(=O)(N(C)C)N5C[C@@H](COP(=O)(N(C)C)N6C[C@@H](COP(=O)(N(C)C)N7C[C@@H](COP(=O)(N(C)C)N8C[C@@H](COP(=O)(N(C)C)N9C[C@@H](COP(=O)(N(C)C)N%10C[C@@H](COP(=O)(N(C)C)N%11C[C@@H](COP(=O)(N(C)C)N%12C[C@@H](COP(=O)(N(C)C)N%13C[C@@H](COP(=O)(N(C)C)N%14C[C@@H](COP(=O)(N(C)C)N%15C[C@@H](COP(=O)(N(C)C)N%16C[C@@H](COP(=O)(N(C)C)N%17C[C@@H](COP(=O)(N(C)C)N%18C[C@@H](COP(=O)(N(C)C)N%19C[C@@H](COP(=O)(N(C)C)N%20C[C@@H](COP(=O)(N(C)C)N%21C[C@@H](COP(=O)(N(C)C)N%22C[C@@H](COP(=O)(N(C)C)N%23C[C@@H](COP(=O)(N(C)C)N%24CCN(C(=O)[C@H](CS)NC(=O)[C@H](Cc%25ccccc%25)NC(=O)[C@H](Cc%25ccccc%25)NC(=O)[C@H](CCCNC(=N)N)NC(=O)[C@H](CCCNC(=N)N)NC(=O)[C@H](CCCNC(=N)N)NC(=O)[C@H](CCCNC(=N)N)NC(=O)[C@H](CCCNC(=N)N)NC(=O)[C@H](CCCNC(=N)N)NC(=O)[C@H](CCCNC(=N)N)NC(=O)[C@H](CCCNC(=N)N)NC(=O)[C@@H](N)CCCNC(=N)N)CC%24)O[C@@H](n%24cnc%25c(=O)[nH]c(N)nc%25%24)C%23)O[C@@H](n%23cnc%24c(N)ncnc%24%23)C%22)O[C@@H](n%22cnc%23c(=O)[nH]c(N)nc%23%22)C%21)O[C@@H](n%21cnc%22c(N)ncnc%22%21)C%20)O[C@@H](n%20cnc%21c(N)ncnc%21%20)C%19)O[C@@H](n%19cnc%20c(N)ncnc%20%19)C%18)O[C@@H](n%18ccc(N)nc%18=O)C%17)O[C@@H](n%17cnc%18c(N)ncnc%18%17)C%16)O[C@@H](n%16ccc(N)nc%16=O)C%15)O[C@@H](n%15cnc%16c(=O)[nH]c(N)nc%16%15)C%14)O[C@@H](n%14cnc%15c(=O)[nH]c(N)nc%15%14)C%13)O[C@@H](n%13cnc%14c(N)ncnc%14%13)C%12)O[C@@H](n%12ccc(N)nc%12=O)C%11)O[C@@H](n%11cnc%12c(N)ncnc%12%11)C%10)O[C@@H](n%10ccc(N)nc%10=O)C9)O[C@@H](n9ccc(N)nc9=O)C8)O[C@@H](n8ccc(N)nc8=O)C7)O[C@@H](n7cnc8c(N)ncnc87)C6)O[C@@H](n6cnc7c(N)ncnc76)C5)O[C@@H](n5cnc6c(N)ncnc65)C4)O[C@@H](n4cnc5c(=O)[nH]c(N)nc54)C3)O2)c(=O)[nH]c1=O` (stereo not given in full), the Activity [1] is reported as “Non-toxic”, the FC [2] is reported as 2 and the FC [3] is reported as 2. For the same compound, the Activity [4] was “Non-toxic” and the Activity [5] was “Non-toxic”.
